Reference: ChEMBL document CHEMBL3525985, “Regiospecificity and stereospecificity of human UDP-glucuronosyltransferases in the glucuronidation of estriol, 16-epiestriol, 17-epiestriol, and 13-epiestradiol” (Drug Metab Dispos, 2013)
pKi: −log10 of the molar value. Each block holds one compound with its values, some of them ahead of it.

What was measured:
Type in all cases: ADME
[1] = Drug metabolism in human intestine microsomes assessed as 17-epiestriol-16-glucuronide formation after 15 to 60 mins by Michaelis-Menten equation analysis in presence of UDPGA
Method in brief: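 Pooled human intestine microsomes (6 donors), 0.5 or 10 µg, with alamethicin at 5% of total protein. Incubated with 50 mM phosphate pH 7.4, 10 mM MgCl₂, 5 mM UDPGA and 10% DMSO for 15–60 min at 37°C. Each glucuronide regioisomer quantified by HPLC, in triplicate, with substrate consumption at or below 10%.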

[2] = target: T1, UDP-glucuronosyltransferase 1A3 (Homo sapiens, UniProt P35503); assay: Drug metabolism assessed as recombinant human C-terminal His-tagged UGT1A3-mediated 16-epiestriol-16-glucuronide formation after 15 to 60 mins by Michaelis-Menten equation analysis in presence of UDPGA; details: recombinant enzyme
T1 sequence (P35503 whole entry): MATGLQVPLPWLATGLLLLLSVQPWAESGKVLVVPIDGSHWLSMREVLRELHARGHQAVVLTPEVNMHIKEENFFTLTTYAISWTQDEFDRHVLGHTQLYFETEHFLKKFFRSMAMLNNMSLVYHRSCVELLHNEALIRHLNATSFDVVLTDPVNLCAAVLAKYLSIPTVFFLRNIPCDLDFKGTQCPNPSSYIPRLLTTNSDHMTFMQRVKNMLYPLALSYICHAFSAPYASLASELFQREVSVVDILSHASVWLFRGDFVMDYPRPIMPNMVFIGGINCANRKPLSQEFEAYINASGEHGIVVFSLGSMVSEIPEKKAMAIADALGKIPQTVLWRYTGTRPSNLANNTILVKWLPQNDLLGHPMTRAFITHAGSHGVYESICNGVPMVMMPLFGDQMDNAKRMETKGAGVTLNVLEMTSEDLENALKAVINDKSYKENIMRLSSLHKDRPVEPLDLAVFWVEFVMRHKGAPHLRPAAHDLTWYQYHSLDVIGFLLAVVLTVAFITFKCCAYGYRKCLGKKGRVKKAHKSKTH

[3] = target: T2, UDP-glucuronosyltransferase 1A10 (Homo sapiens, UniProt Q9HAW8); assay: Inhibition of recombinant human C-terminal His-tagged UGT1A10 after 15 to 60 mins by Michaelis-Menten equation analysis in presence of UDPGA
T2 sequence (Q9HAW8 whole entry): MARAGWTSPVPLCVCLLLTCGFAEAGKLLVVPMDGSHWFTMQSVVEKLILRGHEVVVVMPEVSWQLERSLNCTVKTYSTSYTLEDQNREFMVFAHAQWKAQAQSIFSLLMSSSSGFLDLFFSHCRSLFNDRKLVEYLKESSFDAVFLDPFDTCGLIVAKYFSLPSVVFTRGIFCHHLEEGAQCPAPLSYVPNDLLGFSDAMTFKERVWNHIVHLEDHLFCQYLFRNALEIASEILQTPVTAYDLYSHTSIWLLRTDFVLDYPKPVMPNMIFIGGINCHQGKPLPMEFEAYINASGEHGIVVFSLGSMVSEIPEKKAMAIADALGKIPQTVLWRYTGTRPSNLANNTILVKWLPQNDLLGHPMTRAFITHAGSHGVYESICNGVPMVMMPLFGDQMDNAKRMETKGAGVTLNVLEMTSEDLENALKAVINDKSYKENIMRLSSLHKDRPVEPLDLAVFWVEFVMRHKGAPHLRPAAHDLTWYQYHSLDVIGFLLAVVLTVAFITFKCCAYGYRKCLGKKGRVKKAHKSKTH
Method in brief: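 Kinetics with His-tagged UGT-enriched insect-cell membranes (5 or 50 µg): aglycone 0.2–300 µM in 10% DMSO, 5 mM UDPGA, 10 mM MgCl₂, 50 mM phosphate pH 7.4, 15–60 min at 37°C. Substrate consumption kept at or below 10%. Glucuronides quantified by HPLC in triplicate, rates normalized to expression, and data fitted to Michaelis-Menten.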

[4] = target: T3, UDP-glucuronosyltransferase 2B7 (Homo sapiens, UniProt P16662); assay: Drug metabolism assessed as recombinant human C-terminal His-tagged UGT2B7-mediated estradiol-17-glucuronide formation at 200 uM after 15 to 60 mins by HPLC analysis in presence of UDPGA; details: recombinant enzyme
T3 sequence (P16662 whole entry): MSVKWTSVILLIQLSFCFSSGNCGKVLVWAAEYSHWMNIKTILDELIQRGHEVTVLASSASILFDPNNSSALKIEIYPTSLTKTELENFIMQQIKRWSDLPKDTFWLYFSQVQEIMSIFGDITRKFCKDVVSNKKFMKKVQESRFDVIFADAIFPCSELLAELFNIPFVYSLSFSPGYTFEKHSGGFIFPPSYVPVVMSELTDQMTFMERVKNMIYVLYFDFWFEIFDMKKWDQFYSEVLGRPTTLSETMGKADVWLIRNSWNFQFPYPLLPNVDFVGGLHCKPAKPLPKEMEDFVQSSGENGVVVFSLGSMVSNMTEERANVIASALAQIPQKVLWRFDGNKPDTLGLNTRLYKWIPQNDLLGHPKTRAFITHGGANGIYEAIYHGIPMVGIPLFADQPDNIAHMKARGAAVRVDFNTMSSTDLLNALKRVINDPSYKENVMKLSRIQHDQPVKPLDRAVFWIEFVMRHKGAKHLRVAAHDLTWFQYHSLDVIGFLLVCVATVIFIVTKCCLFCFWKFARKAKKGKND
Method in brief: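 Membranes (5 or 50 µg) from insect cells expressing His-tagged UGT2B7, with 200 µM aglycone in 50 mM phosphate pH 7.4, 10 mM MgCl₂, 5 mM UDPGA and 10% DMSO (final), 15–60 min at 37°C. Stopped with perchloric acid on ice, supernatant run on HPLC. Done in triplicate with no-UDPGA controls; rates normalized to relative UGT expression.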

[5] = target: T4, UDP-glucuronosyltransferase 2A1 (Homo sapiens, UniProt P0DTE4); assay: Drug metabolism assessed as recombinant human C-terminal His-tagged UGT2A1-mediated estriol-16-glucuronide formation after 15 to 60 mins by Michaelis-Menten equation analysis in presence of UDPGA; details: recombinant enzyme
T4 sequence (P0DTE4 whole entry): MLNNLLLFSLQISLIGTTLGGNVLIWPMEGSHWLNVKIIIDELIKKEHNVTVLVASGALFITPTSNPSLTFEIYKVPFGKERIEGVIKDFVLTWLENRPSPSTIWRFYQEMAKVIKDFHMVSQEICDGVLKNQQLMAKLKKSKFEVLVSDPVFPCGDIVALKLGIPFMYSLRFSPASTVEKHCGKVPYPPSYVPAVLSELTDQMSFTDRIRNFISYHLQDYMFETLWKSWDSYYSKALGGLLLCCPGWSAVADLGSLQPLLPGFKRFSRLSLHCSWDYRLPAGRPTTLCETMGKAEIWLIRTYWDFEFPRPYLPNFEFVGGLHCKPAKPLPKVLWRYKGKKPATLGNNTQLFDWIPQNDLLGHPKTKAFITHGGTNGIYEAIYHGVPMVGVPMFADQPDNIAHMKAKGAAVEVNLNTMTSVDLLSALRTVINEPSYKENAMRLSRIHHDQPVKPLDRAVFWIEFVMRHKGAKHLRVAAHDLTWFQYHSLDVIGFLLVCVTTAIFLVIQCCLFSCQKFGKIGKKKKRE

- Km [1]: 820 µM
- Vmax [1]: 266 pmol/min/mg
Structure (SMILES): C[C@]12CC[C@@H]3c4ccc(O)cc4CC[C@H]3[C@@H]1C[C@@H](O)[C@H]2O

- Drug metabolism [2]: 5 pmol/min/mg
- pKi [3]: 4.01
Structure (SMILES): C[C@]12CC[C@@H]3c4ccc(O)cc4CC[C@H]3[C@@H]1C[C@H](O)[C@@H]2O [EPIESTRIOL]

- Drug metabolism [4]: metabolite_detected
Structure (SMILES): C[C@]12CC[C@@H]3c4ccc(O)cc4CC[C@H]3[C@@H]1CC[C@@H]2O [ESTRADIOL]

- Drug metabolism [5]: 4 pmol/min/mg
Structure (SMILES): C[C@]12CC[C@@H]3c4ccc(O)cc4CC[C@H]3[C@@H]1C[C@@H](O)[C@@H]2O [ESTRIOL]
